Source: ChEMBL document CHEMBL2424563, “Semisynthesis of mallotus B from rottlerin: evaluation of cytotoxicity and apoptosis-inducing activity” (J Nat Prod, 2013)
Calls of active or inactive are those of the source. The rule behind the calls is not given here.

How the values were obtained:
HL-60 [1] = test: Cell cycle arrest in human HL60 cells assessed as accumulation at G2 phase at 40 uM after 24 hrs by propidium iodide staining-based FACS flow cytometric analysis (reference value: 1%); format: functional
Method in brief: (§1)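 HL-60 cells seeded at 0.44 × 10^6/mL and exposed to 10, 20, 30 or 40 μM for 24 h. Cells were pelleted at 400g, washed in ice-cold PBS and fixed overnight in ice-cold 70% ethanol at 4 °C. They were treated with RNase (0.2 mg/mL) for 1 h at 37 °C, then stained with PI (10 μg/mL) for 30 min in the dark. Flow cytometry collected 10 000 events (FL2-A vs FL2-W). Sub-G0, G1, S and G2 fractions were fitted by modelling software.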

HL-60 [2] = test: Cell cycle arrest in human HL60 cells assessed as accumulation at S phase at 40 uM after 24 hrs by propidium iodide staining-based FACS flow cytometric analysis (reference value: 54%); format: functional; method in brief: as §1
HL-60 [3] = test: Cell cycle arrest in human HL60 cells assessed as accumulation at G1 phase at 40 uM after 24 hrs by propidium iodide staining-based FACS flow cytometric analysis (reference value: 45%); format: functional; method in brief: as §1
HL-60 [4] = test: Cell cycle arrest in human HL60 cells assessed as accumulation at G2 phase at 30 uM after 24 hrs by propidium iodide staining-based FACS flow cytometric analysis (reference value: 1%); format: functional; method in brief: as §1
HL-60 [5] = test: Cell cycle arrest in human HL60 cells assessed as accumulation at sub-G0 phase at 40 uM after 24 hrs by propidium iodide staining-based FACS flow cytometric analysis (reference value: 3%); format: functional; method in brief: as §1
HL-60 [6] = test: Cell cycle arrest in human HL60 cells assessed as accumulation at S phase at 30 uM after 24 hrs by propidium iodide staining-based FACS flow cytometric analysis (reference value: 54%); format: functional; method in brief: as §1
HL-60 [7] = test: Cell cycle arrest in human HL60 cells assessed as accumulation at G1 phase at 30 uM after 24 hrs by propidium iodide staining-based FACS flow cytometric analysis (reference value: 45%); format: functional; method in brief: as §1
HL-60 [8] = test: Cell cycle arrest in human HL60 cells assessed as accumulation at sub-G0 phase at 30 uM after 24 hrs by propidium iodide staining-based FACS flow cytometric analysis (reference value: 3%); format: functional; method in brief: as §1
HL-60 [9] = test: Cell cycle arrest in human HL60 cells assessed as accumulation at G2 phase at 20 uM after 24 hrs by propidium iodide staining-based FACS flow cytometric analysis (reference value: 1%); format: functional; method in brief: as §1
HL-60 [10] = test: Cell cycle arrest in human HL60 cells assessed as accumulation at S phase at 20 uM after 24 hrs by propidium iodide staining-based FACS flow cytometric analysis (reference value: 54%); format: functional; method in brief: as §1
HL-60 [11] = test: Cell cycle arrest in human HL60 cells assessed as accumulation at G1 phase at 20 uM after 24 hrs by propidium iodide staining-based FACS flow cytometric analysis (reference value: 45%); format: functional; method in brief: as §1
HL-60 [12] = test: Cell cycle arrest in human HL60 cells assessed as accumulation at sub-G0 phase at 20 uM after 24 hrs by propidium iodide staining-based FACS flow cytometric analysis (reference value: 3%); format: functional; method in brief: as §1
HL-60 [13] = test: Cell cycle arrest in human HL60 cells assessed as accumulation at G2 phase at 10 uM after 24 hrs by propidium iodide staining-based FACS flow cytometric analysis (reference value: 1%); format: functional; method in brief: as §1
HL-60 [14] = test: Cell cycle arrest in human HL60 cells assessed as accumulation at S phase at 10 uM after 24 hrs by propidium iodide staining-based FACS flow cytometric analysis (reference value: 54%); format: functional; method in brief: as §1
HL-60 [15] = test: Cell cycle arrest in human HL60 cells assessed as accumulation at G1 phase at 10 uM after 24 hrs by propidium iodide staining-based FACS flow cytometric analysis (reference value: 45%); format: functional; method in brief: as §1
HL-60 [16] = test: Cell cycle arrest in human HL60 cells assessed as accumulation at sub-G0 phase at 10 uM after 24 hrs by propidium iodide staining-based FACS flow cytometric analysis (reference value: 3%); format: functional; method in brief: as §1
PC-3 = test: Cytotoxicity against human PC3 cells after 48 hrs by MTT assay; format: functional, cell-based; conditions: PC-3, 48 h
Method in brief: (§2)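 Cell lines from NCI, grown in RPMI1640 or MEM with 10% heat-inactivated FBS at 37 °C under 5% CO2. Seeded at 6000 cells/well overnight, then exposed to 1, 10, 30, 50 and 100 μM for 48 h. MTT (2.5 mg/mL) added for 3 h, formazan dissolved in DMSO, OD read at 540 nm (ref 620 nm). Growth taken as treated vs untreated absorbance, giving IC50.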

HL-60 [17] = test: Cytotoxicity against human HL60 cells after 48 hrs by MTT assay; format: functional, cell-based; conditions: HL-60, 48 h; method in brief: as §2
MIA PaCa-2 = test: Cytotoxicity against human MIAPaCa2 cells after 48 hrs by MTT assay; format: functional, cell-based; conditions: MIA PaCa-2, 48 h; method in brief: as §2
COLO 205 = test: Cytotoxicity against human COLO205 cells after 48 hrs by MTT assay; format: functional, cell-based; conditions: COLO 205, 48 h; method in brief: as §2
HepG2 = test: Cytotoxicity against human HepG2 cells after 48 hrs by MTT assay; format: functional, cell-based; conditions: HepG2, 48 h; method in brief: as §2
HL-60 [18] = test: Induction of apoptosis in human HL60 cells assessed as formation of scattered apoptotic bodies at 20 to 40 uM after 24 hrs by fluorescence microscopic analysis; format: functional, cell-based
Method in brief: (§3)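 After 24 h exposure, HL-60 cells were pelleted at 400g, washed twice in PBS and fixed in cold acetic acid–methanol (1:3) for 3 h on ice. They were spread on slides and dried overnight at room temperature. Staining used Hoechst 33258 (5 μg/mL in 0.45 M disodium phosphate/0.01 M citric acid/0.05% Tween 20) for 30 min at room temperature. Slides were mounted in PBS–glycerol and viewed by fluorescence microscopy at 30× for condensed nuclei and apoptotic bodies.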

HL-60 [19] = test: Induction of apoptosis in human HL60 cells assessed as nuclear condensation at 20 to 40 uM after 24 hrs by fluorescence microscopic analysis; format: functional, cell-based; method in brief: as §3
HL-60 [20] = test: Induction of apoptosis in human HL60 cells assessed as shrinkage of cell size at 20 to 40 uM after 24 hrs by fluorescence microscopic analysis; format: functional, cell-based; method in brief: as §3
HL-60 [21] = test: Induction of apoptosis in human HL60 cells assessed as cell wall deformation at 20 to 40 uM after 24 hrs by fluorescence microscopic analysis; format: functional, cell-based; method in brief: as §3
HL-60 [22] = test: Induction of apoptosis in human HL60 cells assessed as vesicle formation at 10 to 40 uM after 24 hrs by phase contrast microscopic analysis; format: functional, cell-based
Method in brief: (§4)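 HL-60 cells were exposed to the test concentrations for 24 h. Unstained cells were then photographed under phase-contrast microscopy to assess cellular morphology.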

HL-60 [23] = test: Induction of apoptosis in human HL60 cells assessed as blebbing of cell wall at 10 to 40 uM after 24 hrs by phase contrast microscopic analysis; format: functional, cell-based; method in brief: as §4
HL-60 [24] = test: Cell cycle arrest in human HL60 cells assessed as accumulation at sub-G0 phase after 24 hrs by propidium iodide staining-based FACS flow cytometric analysis; format: functional
Method in brief: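 HL-60 cells at 0.44 × 10^6/mL treated at 10, 20, 30 and 40 μM for 24 h. Collected at 400g, then fixed overnight in ice-cold 70% ethanol at 4 °C. RNase (0.2 mg/mL) at 37 °C for 1 h, then PI (10 μg/mL) for 30 min in the dark. Flow cytometry on 10 000 events, FL2-A vs FL2-W. Sub-G0 fraction taken as apoptotic.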

HL-60 [25] = test: Induction of mitochondrial membrane potential loss in human HL60 cells at 40 uM after 24 hrs by rhodamine-123 staining-based FACS flow cytometric analysis (reference value: 5%); format: functional
HL-60 [26] = test: Induction of mitochondrial membrane potential loss in human HL60 cells at 30 uM after 24 hrs by rhodamine-123 staining-based FACS flow cytometric analysis (reference value: 5%); format: functional
HL-60 [27] = test: Induction of mitochondrial membrane potential loss in human HL60 cells at 20 uM after 24 hrs by rhodamine-123 staining-based FACS flow cytometric analysis (reference value: 5%); format: functional
HL-60 [28] = test: Induction of mitochondrial membrane potential loss in human HL60 cells at 10 uM after 24 hrs by rhodamine-123 staining-based FACS flow cytometric analysis (reference value: 5%); format: functional

SMILES	Activity (HL-60 [1]) [%]	Activity (HL-60 [2]) [%]	Activity (HL-60 [3]) [%]	Activity (HL-60 [4]) [%]	Activity (HL-60 [5]) [%]	Activity (HL-60 [6]) [%]	Activity (HL-60 [7]) [%]	Activity (HL-60 [8]) [%]	Activity (HL-60 [9]) [%]	Activity (HL-60 [10]) [%]	Activity (HL-60 [11]) [%]	Activity (HL-60 [12]) [%]	Activity (HL-60 [13]) [%]	Activity (HL-60 [14]) [%]	Activity (HL-60 [15]) [%]	IC50 (PC-3) [µM]	IC50 (HL-60 [17]) [µM]	IC50 (MIA PaCa-2) [µM]	IC50 (COLO 205) [µM]	IC50 (HepG2) [µM]	other results
CC(=O)c1c(O)c(C)c(O)c(Cc2c(O)c3c(c(C(=O)/C=C/c4ccccc4)c2O)OC(C)(C)C=C3)c1O [ROTTLERIN]	4	63	33	12	84	46	42	80	12	31	58	64	7	26	67	> 20	9	8	> 20	> 20	Activity (HL-60 [16]): 19.6%; Activity (HL-60 [18]): Active; Activity (HL-60 [19]): Active; Activity (HL-60 [20]): Active; Activity (HL-60 [21]): Active; Activity (HL-60 [22]): Active; Activity (HL-60 [23]): Active; Activity (HL-60 [24]): Dose-dependent effect; Activity (HL-60 [25]): 89%; Activity (HL-60 [26]): 61%; Activity (HL-60 [27]): 28%; Activity (HL-60 [28]): 18%
CC1(C)C=Cc2c(OCc3ccccc3)cc(O)c(C(=O)/C=C/c3ccccc3)c2O1	12	42	46	8	83	49	43	39	8	48	45	9	6	54	40	> 20	15	> 20	> 20	> 20	Activity (HL-60 [16]): 3%; Activity (HL-60 [18]): Active; Activity (HL-60 [19]): Active; Activity (HL-60 [20]): Active; Activity (HL-60 [21]): Active; Activity (HL-60 [22]): Active; Activity (HL-60 [23]): Active; Activity (HL-60 [25]): 68%; Activity (HL-60 [26]): 38%; Activity (HL-60 [27]): 23%; Activity (HL-60 [28]): 6%
CC[C@@]1(O)C(=O)OCc2c1cc1n(c2=O)Cc2cc3ccccc3nc2-1 [CAMPTOTHECIN]	–	–	–	–	–	–	–	–	–	–	–	–	–	–	–	1.2	0.06	0.19	0.05	0.2	–
CC(=O)c1c(O)c(C)c(O)c(Cc2c(O)c(CC=C(C)C)c(O)c3c2O[C@H](c2ccccc2)CC3=O)c1O	18	22	60	7	55	16	77	29	4	18	78	26	5	20	75	> 20	16	9	> 20	> 20	Activity (HL-60 [16]): 14%; Activity (HL-60 [18]): Active; Activity (HL-60 [19]): Active; Activity (HL-60 [20]): Active; Activity (HL-60 [21]): Active; Activity (HL-60 [22]): Active; Activity (HL-60 [23]): Active; Activity (HL-60 [25]): 43%; Activity (HL-60 [26]): 25%; Activity (HL-60 [27]): 12%; Activity (HL-60 [28]): 6%
